# Sampled rows, rich in hits. Any-hit rate of the full collection: about 3.1%.
# CSN inh = blocks human CSN-mediated cullin deneddylation | 360,000 tested, 0.38% active | AID 651999 | Purified CSN, SCF-Nedd8-OG deneddylation, fluorescence polarization | inhibition, % at 12.5 µM;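 active = pattern-corrected inhibition above about 35%, with an unprinted fluorescence ratio check between 0.5 and 1.5, limit read from the data, passing the limit was not always enough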;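 also: 0% = enzyme with substrate and 100% = substrate without enzyme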
#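 Detection – fluorescence polarization · System – HEK293T-derived human Csn5 enzyme · Controls – substrate-only high control, full reaction low control · Timing – 90 min, room temperature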
# rCAG binder = r(CAG) repeat RNA binding | 370,000 tested, 1.3% active | TO-PRO-1 dye displacement fluorescence | AID 651821 | inhibition, % at 3 µM;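 active = inhibition above the plate cutoff, the mean of all test compounds on that plate plus 3 SD, cut at about 35% in these data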;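 also: 0% = DMSO alone and 100% = 100 µM mitoxantrone as full dye displacement; higher means more dye released from RNA so lower well fluorescence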
# UHRF1 binding = human UHRF1 methylated DNA binding inhibitors. Q96T88. UHRF1 binding to methylated oligo, TR-FRET. inhibition, % at 4.4 µM. 370,000 tested, 0.75% active; in the data active = inhibition above about 21%;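 also: UHRF1 SRA domain binding a hemimethylated CpG hairpin DNA probe; 0% = median of test compound wells and 100% = reference inhibitor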
# Target sequence (Q96T88 whole entry, looked up, the tested form may be a part): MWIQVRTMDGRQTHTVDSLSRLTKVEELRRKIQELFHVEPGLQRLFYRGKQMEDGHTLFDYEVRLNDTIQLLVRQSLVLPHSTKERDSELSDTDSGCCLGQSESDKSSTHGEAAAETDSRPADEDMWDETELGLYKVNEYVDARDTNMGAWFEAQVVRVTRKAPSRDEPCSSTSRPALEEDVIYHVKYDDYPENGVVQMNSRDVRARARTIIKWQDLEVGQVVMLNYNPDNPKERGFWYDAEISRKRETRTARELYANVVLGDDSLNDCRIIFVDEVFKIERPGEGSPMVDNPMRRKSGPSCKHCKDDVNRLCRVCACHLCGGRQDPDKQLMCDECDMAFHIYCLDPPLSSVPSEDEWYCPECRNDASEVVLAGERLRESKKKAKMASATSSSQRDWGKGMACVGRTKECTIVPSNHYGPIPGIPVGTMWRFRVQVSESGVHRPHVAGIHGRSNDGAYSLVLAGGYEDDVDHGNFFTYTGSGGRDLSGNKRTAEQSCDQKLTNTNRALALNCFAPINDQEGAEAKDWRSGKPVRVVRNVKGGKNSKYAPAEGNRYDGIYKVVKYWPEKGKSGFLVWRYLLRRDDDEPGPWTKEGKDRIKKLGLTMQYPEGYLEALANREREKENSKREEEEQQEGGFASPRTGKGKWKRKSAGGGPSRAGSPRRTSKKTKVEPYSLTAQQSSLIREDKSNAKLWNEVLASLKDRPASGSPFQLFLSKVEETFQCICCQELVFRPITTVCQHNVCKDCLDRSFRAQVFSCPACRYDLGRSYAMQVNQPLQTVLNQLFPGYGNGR
# ATG4B inhibitor = inhibitors of human ATG4B cysteine protease; 340,000 tested, 0.51% active; inhibition, % at 8.33 µM; AID 504462; ATG4B cleavage of LC3-PLA2, NBD-HPC fluorescence, 1 h; Q9Y4P1; in the data active = inhibition above about 40%
# MBD2 inh = blocks human MBD2 binding to methylated DNA; 370,000 tested, 0.31% active; TR-FRET, MBD2 binding to methylated oligonucleotide; Q9UBB5; inhibition, % at 4.4 µM; in the data active = inhibition above about 13%
# LEDGF integ inh = blocks HIV-1 LEDGF/p75-dependent DNA integration. TR-FRET IN-LEDGF/p75 DNA integration, Eu/Cy5. inhibition, % at 3.7 µM. 370,000 tested, 0.64% active;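 active = inhibition above the screen-wide mean plus 3 SD, cut at about 13% in these data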;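 also: signal is the Cy5 over europium emission ratio at 671 and 618 nm; 0% = plate median of compound wells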
# rCAG binder conf = r(CAG) RNA repeat binding, confirmation | shares compounds with rCAG binder | TO-PRO-1 dye displacement fluorescence | inhibition, % at 3 µM | 4,300 tested, 70% active | AID 652065;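 active = inhibition above a per-plate cutoff, the mean inhibition of sample wells plus 3 SD, cut at about 35% in these data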;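 also: loss of TO-PRO-1 fluorescence as compound displaces dye from 1x1 AA loop RNA; 0% = DMSO only wells and 100% = 100 µM mitoxantrone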
# dCAG dye counter = DNA CAG dye complex inhibition counter-screen. shares compounds with rCAG binder. 4,300 tested, 94% active. d(CAG) DNA oligo TO-PRO-1 dye displacement, fluorescence. inhibition, % at 3 µM. AID 652068;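 active = inhibition above its plate's cutoff, the mean test-well inhibition plus 3 SD, cut at about 4.8% in these data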;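 also: 0% = DNA dye mix with DMSO and 100% = 100 µM mitoxantrone; hits displace the dye from DNA and so lower well fluorescence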
# Starred values were filed as active, the others as inactive; x = no result given.
SMILES,CSN inh,rCAG binder,UHRF1 binding,ATG4B inhibitor,MBD2 inh,LEDGF integ inh,rCAG binder conf,dCAG dye counter
Cc1ccc2oc(-c3cccc(NC(=S)NC(=O)/C=C/c4ccco4)c3)nc2c1,13,37*,-2,15,5,6,17,9.8*
CCOc1ccc2nc(NS(=O)(=O)c3ccc4c(c3)n(C)c(=O)n4C)sc2c1,0,44*,-2,-7,4,-1,26,8.3*
Cc1ccc(-c2n[nH]c(=S)n2/N=C/C=C\c2ccccc2[N+](=O)[O-])cc1,5,35*,-3,3,1,4,33,11*
COC(=O)c1cc(NS(=O)(=O)c2ccc(N3CCOCC3)c([N+](=O)[O-])c2)cc(C(=O)OC)c1,-11,51*,-2,-1,-2,-3,40*,11*
COc1cc(-c2c(C(=O)c3ccccc3)[nH]c(N)c2C(=O)NCCc2c[nH]c3ccccc23)ccc1F,x,11,-4,x,-1,7,x,x
Cc1cc(NC(=S)N(Cc2cccc(Br)c2)CC2CCC(C(=O)O)CC2)ccc1Cl (stereo unspecified),-2,46*,-2,3,-3,6,64*,24*
O=C(/C=C/c1ccccc1)Nc1cccc(S(=O)(=O)Nc2ccccc2F)c1,-11,38*,1,-17,1,-2,40*,13*
Cc1c(C(=O)NNC(=O)c2ccccc2O)oc2ccc(Br)cc12,3,40*,-2,27,-2,-19,39*,21*
CCc1cc(C(=O)O)c(NC(=O)/C=C/c2ccc(OC)c(OC)c2)s1,-3,56*,5,-8,-2,1,40*,9.9*
O=C(O)CCn1cc(/C=C/C(=O)c2ccc(Cl)cc2)c(-c2ccc(Br)cc2)n1,21,59*,1,36,1,2,84*,49*
O=C(NNc1ccc(C(F)(F)F)cc1[N+](=O)[O-])c1ccc(NS(=O)(=O)c2ccc(F)cc2)cc1,2,71*,-1,2,-4,-3,61*,22*
C/C(=N/Nc1ccc(C(=O)O)cc1)c1ccc2c(c1)Nc1ccccc1S2,12,45*,6,29,-1,-1,81*,41*
CCCCCCCCN1C(=O)[C@@H](CC(=O)NCc2cccc3ccccc23)C[C@@]2(C(=O)OC)C1=C[C@H](COCc1ccccc1)O[C@@H]2C,x,7,-2,x,-4,-3,x,x
CCCCN(CCCC)c1ccc(C(=O)c2ccccc2C(=O)O)c(O)c1,1,72*,-3,12,-4,1,57*,21*
COc1ccc(-c2cc(C(=O)N3CCc4ccccc4C3)no2)cc1,-2,-4,1,11,6,-4,x,x
COc1cc(/C=C2/SC(=S)NC2=O)ccc1OS(=O)(=O)c1ccc(C)cc1,22,x,x,25,x,x,x,x
COc1ccc(CNCC#Cc2cccnc2)c(OC)c1,x,3,-2,x,-5,-2,x,x
CC(=O)Nc1ccc(/C=C/COC(C)=O)cc1C,x,x,1,x,-2,-2,x,x
Cc1ccc(S(=O)(=O)NC(=O)C2(C)CCN2C(=O)Cc2ccc(-c3ccccc3)cc2)cc1 (stereo unspecified),3,58*,3,x,-2,1,53*,15*
CC(c1c[nH]c2ccccc12)c1c[nH]c2ccc(Br)cc12 (stereo unspecified),x,12,-1,x,-1,-3,x,x
O=C1CCC(CNc2ccccc2)N1c1ccccc1 (stereo unspecified),x,x,6,x,5,8,x,x
CCCCOc1ccc(S(=O)(=O)NC(=O)C2(C)CCN2C(=O)Cc2ccccc2Cl)cc1 (stereo unspecified),-3,44*,1,x,-5,8,38*,9.1*
CN1CCCc2cc(C=O)ccc21,0,3,-2,-11,-7,1,x,x
C#CCNC(=O)C[C@H]1C[C@@]2(C(=O)OC)C(=C[C@H](COCc3ccccc3)O[C@@H]2C)N(Cc2cccc3ccccc23)C1=O,x,8,0,x,0,-2,x,x
O=C(NNC(=S)Nc1ccccc1)c1cc(-c2cccnc2)nc2ccccc12,-12,50*,-8,1,0,-1,43*,13*
SMILES,CSN inh,rCAG binder,UHRF1 binding,ATG4B inhibitor,MBD2 inh,LEDGF integ inh,rCAG binder conf,dCAG dye counter
O=S(=O)(Nc1cccc(S(=O)(=O)N2CCCC2)c1)c1ccc(Cl)cc1,1,36*,2,-10,3,-4,18,6.5*
Cc1ccc(Cl)c(OCC(=O)Nc2ccc(S(=O)(=O)NC3=NCCCCC3)cc2)c1,2,4,-2,-3,-1,0,x,x
O=[N+]([O-])c1cc2no[n+]([O-])c2cc1N1CCCCC1,2,44*,-5,5,-2,9,7,3
Cc1ccc(-c2c(NC(=O)c3ccccc3)nc3ncccn23)cc1,x,1,-1,x,-8,4,x,x
COC(=O)[C@]12C[C@H](CC(=O)NCc3cccs3)C(=O)N(Cc3ccccc3)C1=C[C@H](C(C)(C)C)O[C@@H]2C,x,1,-1,x,-2,-2,x,x
COCCCNc1cc(C)nc2ccccc12,-4,-2,0,-9,-5,-6,x,x
CC(=O)c1c(C)oc2ccc(NS(=O)(=O)c3ccc(C)cc3)cc12,1,0,4,-10,11,-4,x,x
O=C1/C(=C/c2cccnc2)CCC/C1=C\c1cccnc1,x,-6,-2,2,-2,7,x,x
Cc1cc(C)nc(NS(=O)(=O)c2ccc(NC(=O)CN3C(=O)S/C(=C\c4ccccc4)C3=O)cc2)n1,6,60*,-10,2,-7,2,69*,30*
OC(c1ccccc1)(c1ccccc1)C1CCN(CCCOc2ccccn2)CC1,x,1,-1,x,-2,-3,x,x
O=C(Nc1cccc(Cl)c1)Nc1sccc1-c1nc2ccccc2s1,5,35*,-2,-5,2,-1,27,18*
CCCCOc1ccc(Nc2cc(Cl)ccc2C(=O)O)cn1,0,70*,22*,22,12,-3,64*,16*

# Screening results as filed in PubChem BioAssay.
